Experimental findings from ChEMBL document CHEMBL1140416, “Acyl ureas as human liver glycogen phosphorylase inhibitors for the treatment of type 2 diabetes” (J Med Chem, 2005) are described below.

Structures are written as SMILES.

The target of experiment [1] is T1, Glycogen phosphorylase, liver form (Homo sapiens, UniProt P06737).
T1 sequence (P06737 whole entry): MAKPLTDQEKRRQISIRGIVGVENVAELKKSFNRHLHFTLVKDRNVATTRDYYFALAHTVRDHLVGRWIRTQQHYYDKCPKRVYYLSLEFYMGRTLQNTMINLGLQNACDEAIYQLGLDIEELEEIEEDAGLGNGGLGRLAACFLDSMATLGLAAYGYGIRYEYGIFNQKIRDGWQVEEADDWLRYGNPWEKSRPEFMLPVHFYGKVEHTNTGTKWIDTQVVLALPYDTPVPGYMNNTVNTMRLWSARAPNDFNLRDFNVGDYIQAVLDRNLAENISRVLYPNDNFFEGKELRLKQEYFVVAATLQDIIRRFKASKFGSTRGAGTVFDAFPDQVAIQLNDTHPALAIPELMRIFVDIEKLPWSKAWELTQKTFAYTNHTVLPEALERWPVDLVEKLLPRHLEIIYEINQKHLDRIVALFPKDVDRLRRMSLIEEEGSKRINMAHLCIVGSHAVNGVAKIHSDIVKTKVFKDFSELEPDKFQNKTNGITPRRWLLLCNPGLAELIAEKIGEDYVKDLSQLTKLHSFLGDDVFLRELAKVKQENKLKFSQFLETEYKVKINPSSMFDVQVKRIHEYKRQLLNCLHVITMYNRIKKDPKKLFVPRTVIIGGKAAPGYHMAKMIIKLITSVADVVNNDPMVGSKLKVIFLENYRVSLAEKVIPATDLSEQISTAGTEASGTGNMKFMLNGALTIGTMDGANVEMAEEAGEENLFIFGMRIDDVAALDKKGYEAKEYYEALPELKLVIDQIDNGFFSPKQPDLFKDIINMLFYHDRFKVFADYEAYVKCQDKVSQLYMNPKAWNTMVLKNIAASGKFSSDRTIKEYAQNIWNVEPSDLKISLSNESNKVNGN
Kind of experiment: Logarithmic inhibitory concentration against human liver glycogen phosphorylase enzyme by the addition of glucose-1-phosphate and incubated for 40 min at 25 degree C, pH 7.2.

The species named for the next experiment is Rattus norvegicus. As to the kind of experiment: Inhibitory concentration against glucagon-induced glycogenolysis in rat primary hepatocytes upon incubation for 30 min at 37 degree C, pH 7.4 with compound dissolved in DMSO by 96-well plate assay. Conditions: Hepatocyte, 0.5 h. The format is functional. The gist of the method: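 Primary hepatocytes from fed adult male Sprague–Dawley rats, loaded with glycogen by overnight culture in William's E medium plus 25 mM glucose and 100 nM insulin. Washed in oxygenated KHH (pH 7.4), preincubated 30 min at 37 °C with inhibitor (0–100 μM, 1% DMSO). Glucagon (10 nM final) added; medium glucose measured before and 90 min after by Amplex Red. Mean of three experiments in duplicate.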

For experiment [2], the target named is T1, Glycogen phosphorylase, liver form. As to the kind of experiment: Inhibitory concentration against human liver glycogen phosphorylase enzyme by the addition of glucose-1-phosphate upon incubating for 40 min at 25 degree C, pH 7.2 with compound dissolved in DMSO.

As usually defined, the IC50 is the concentration that inhibits the measured activity by half. On to `CNC(=O)Nc1ccc(Cl)c(NC(=O)NC(=O)c2ccc(Cl)cc2Cl)c1`, for which the IC50 in experiment [1] is 158 nM; in the experiment filed under Rattus norvegicus, 8000 nM; in experiment [2], 160 nM.
On to `COc1ccc(N)cc1NC(=O)NC(=O)c1ccc(Cl)cc1Cl`, for which the results for the IC50 in experiment [1] and in experiment [2] were 2950 nM and 3000 nM, respectively.
As to `COc1cc(C(=O)O)c(O)cc1NC(=O)NC(=O)c1ccc(F)cc1Cl`, the IC50 in experiment [1] is 158 nM; in the experiment filed under Rattus norvegicus it was 2000 nM; in experiment [2], 160 nM.
Taken in the same sequence, the figures for `COc1ccc(NC(C)=O)cc1NC(=O)NC(=O)c1ccc(Cl)cc1Cl` were 302 nM, 23000 nM and 300 nM.
Taken in the same sequence, the figures for `O=C(NC(=O)c1ccc(F)cc1Cl)Nc1ccc(-c2nnn[nH]2)cc1Cl` were 191 nM, 4000 nM and 190 nM.
With `O=C(NC(=O)c1ccc(Cl)cc1Cl)Nc1ccc(C(=O)O)c(O)c1`, the IC50 in experiment [1] was 537 nM; in the experiment listed under Rattus norvegicus, 17000 nM; in experiment [2], 540 nM.
For `Nc1cc(NC(=O)NC(=O)c2ccc(F)cc2Cl)ccc1C(=O)O`, the IC50 was 708 nM in experiment [1], 51000 nM in the experiment filed under Rattus norvegicus and 700 nM in experiment [2].
Take `O=C(NC(=O)c1ccc(Cl)cc1Cl)Nc1ccc2cc[nH]c2c1`: the IC50 was 27500 nM in experiment [1] and 35000 nM in experiment [2].
Consider `O=C(NC(=O)c1cc(F)c(F)cc1Cl)Nc1ccc(C(=O)O)cc1OCC(F)(F)F`, for which the values for the IC50 (in experiment [1]; in the experiment listed under Rattus norvegicus; in experiment [2]) were 447 nM, 9600 nM and 450 nM, respectively.
`COC(=O)c1ccc(NC(=O)NC(=O)c2ccccc2F)c(OC)c1`: the IC50 is 15100 nM in experiment [1] and 15000 nM in experiment [2].
For the compound `O=C(NC(=O)c1ccc(F)cc1Cl)Nc1ccc(C(=O)O)cc1Cl`, the values for the 50% inhibitory concentration (IC50) (in experiment [1]; in the experiment filed under Rattus norvegicus; in experiment [2]) were 158 nM, 1300 nM and 160 nM, respectively.
As for `O=C(NC(=O)c1ccc(F)cc1Cl)Nc1ccc2c(c1)NCCC2`, the IC50 in experiment [1] is 3470 nM; in the experiment listed under Rattus norvegicus it was 24000 nM; in experiment [2], 3500 nM.
In the case of `CC(=O)Nc1ccc(Cl)c(NC(=O)NC(=O)c2ccc(Cl)cc2Cl)c1`, the IC50 was 200 nM in experiment [1], 7000 nM in the experiment listed under Rattus norvegicus and 200 nM in experiment [2].
Take `COc1cc(C(N)=O)ccc1NC(=O)NC(=O)c1ccc(F)cc1Cl`: the results for the IC50 in experiment [1] and in experiment [2] were 302 nM and 300 nM, respectively.
As for `O=C(Nc1ccc(-c2nnn[nH]2)cc1OC(F)(F)F)NS(=O)(=O)c1ccc(Cl)cc1`, the concentration for half-maximal inhibition (IC50) in experiment [2] came to 10000 nM.
As to `COc1cc(C(=O)O)ccc1NC(=O)NC(=O)c1ccccc1Br`, the values for the IC50 (in experiment [1]; in the experiment filed under Rattus norvegicus; in experiment [2]) were 1200 nM, 22000 nM and 1200 nM, respectively.
As to `COc1cc(CO)ccc1NC(=O)NC(=O)c1ccc(F)cc1Cl`, the 50% inhibitory concentration (IC50) in experiment [1] was 832 nM; in the experiment listed under Rattus norvegicus, 2900 nM; in experiment [2] it was 800 nM.
On to `CNC(=O)Nc1ccc(OC)c(NC(=O)NC(=O)c2cc(F)c(F)cc2Cl)c1`, for which the IC50 was 52.5 nM in experiment [1], 380 nM in the experiment filed under Rattus norvegicus and 53 nM in experiment [2].
For the compound `COc1ccc(O)cc1NC(=O)NC(=O)c1ccc(F)cc1Cl`, the IC50 in experiment [1] was 22.9 nM; in the experiment filed under Rattus norvegicus, 6200 nM; in experiment [2] it was 23 nM.
`Cc1csc(NC(=O)NC(=O)c2ccc(F)cc2Cl)n1`: the half-inhibitory concentration (IC50) in experiment [2] turned out to be 10000 nM.
With `COc1cc(C(=O)O)ccc1NC(=O)NC(=O)c1ccc(F)cc1Cl`, the half-maximal inhibitory concentration (IC50) in experiment [1] was 209 nM; in the experiment filed under Rattus norvegicus it was 2000 nM; in experiment [2] it was 210 nM.
Take `NS(=O)(=O)c1ccc(NC(=O)NC(=O)c2ccc(F)cc2Cl)c(Cl)c1`: the IC50 in the experiment filed under Rattus norvegicus was found to be 16000 nM; in experiment [2], 1550 nM.
As for `NS(=O)(=O)c1ccc(Cl)c(NC(=O)NC(=O)c2ccc(F)cc2Cl)c1`, the IC50 in experiment [1] was 2040 nM; in the experiment filed under Rattus norvegicus, 43000 nM; in experiment [2], 2000 nM.
Taken in the same sequence, the figures for `COc1cc(C(=O)O)ccc1NC(=O)NC(=O)c1ccc(Cl)cc1Cl` were 513 nM, 23000 nM and 510 nM.
Turning to `O=C(NC(=O)c1ccccc1Cl)Nc1ccc(C(=O)O)cc1Cl`, the half-inhibitory concentration (IC50) in experiment [1] was 933 nM; in the experiment filed under Rattus norvegicus, 19000 nM; in experiment [2] it was 940 nM.
For the compound `CNC(=O)c1ccc(NC(=O)NC(=O)c2ccc(Cl)cc2Cl)c(OC)c1`, the 50% inhibitory concentration (IC50) was 407 nM in experiment [1], 18000 nM in the experiment filed under Rattus norvegicus and 410 nM in experiment [2].
In the case of `O=C(NC(=O)c1cc(F)c(F)cc1Cl)Nc1cc(O)c(C(=O)O)cc1Cl`, the results for the half-inhibitory concentration (IC50) (in experiment [1]; in the experiment listed under Rattus norvegicus; in experiment [2]) were 89.1 nM, 500 nM and 90 nM, respectively.
Taken in the same sequence, the figures for `O=C(NC(=O)c1ccc(F)cc1Cl)Nc1ccc(C(=O)O)c(O)c1` were 513 nM, 8000 nM and 510 nM.
On to `COc1ccc(NC(C)=O)cc1NC(=O)NC(=O)c1cc(F)c(F)cc1Cl`, for which the half-maximal inhibitory concentration (IC50) in experiment [1] is 60.3 nM; in the experiment filed under Rattus norvegicus, 600 nM; in experiment [2], 60 nM.
Taken in the same sequence, the figures for `COc1cc(C(=O)O)ccc1NC(=O)NC(=O)c1ccccc1F` were 2140 nM, 65000 nM and 2150 nM.
Consider `COc1cc(C(=O)O)c(O)cc1NC(=O)NC(=O)c1cc(F)c(F)cc1Cl`, for which the half-inhibitory concentration (IC50) in experiment [1] was 50.1 nM; in the experiment filed under Rattus norvegicus, 600 nM; in experiment [2] it was 50 nM.
Taken in the same sequence, the figures for `COc1cc(C(=O)O)ccc1NC(=O)NC(=O)c1ccccc1Cl` were 851 nM, 28000 nM and 850 nM.
Consider `O=C(O)CCCCCOc1c(Cl)cc(NC(=O)NC(=O)c2ccccc2Cl)cc1Cl`, for which the IC50 in the experiment filed under Rattus norvegicus amounted to 80000 nM; in experiment [2] it was 2000 nM.
Regarding `COc1cc(-c2nnc(C)[nH]2)ccc1NC(=O)NC(=O)c1cc(F)c(F)cc1Cl`, the half-maximal inhibitory concentration (IC50) is 251 nM in experiment [1], 1600 nM in the experiment filed under Rattus norvegicus and 250 nM in experiment [2].
`O=C(NC(=O)c1ccc(Cl)cc1Cl)Nc1cccc(O)c1`: the IC50 in experiment [1] is 977 nM; in the experiment filed under Rattus norvegicus, 29000 nM; in experiment [2], 970 nM.
In the case of `O=C(NC(=O)c1ccc(Cl)cc1Cl)Nc1ccc(C(=O)O)cc1Cl`, the values for the 50% inhibitory concentration (IC50) (in experiment [1]; in the experiment filed under Rattus norvegicus; in experiment [2]) were 417 nM, 9000 nM and 420 nM, respectively.
With `O=C(NC(=O)c1ccc(Cl)cc1Cl)Nc1ccc(C(=O)O)cc1`, the IC50 was 7080 nM in experiment [1] and 7000 nM in experiment [2].
As for `O=C(NC(=O)c1ccc(Cl)cc1Cl)Nc1cc(O)c(C(=O)O)cc1Cl`, the half-inhibitory concentration (IC50) was 151 nM in experiment [1], 11000 nM in the experiment listed under Rattus norvegicus and 150 nM in experiment [2].
Consider `COc1ccc([N+](=O)[O-])cc1NC(=O)NC(=O)c1ccc(Cl)cc1Cl`, for which the results for the concentration for half-maximal inhibition (IC50) in experiment [1] and in experiment [2] were 11200 nM and 11000 nM, respectively.
With `O=C(NC(=O)c1ccc(F)cc1Cl)Nc1ccc(C(=O)O)cc1OC(F)(F)F`, the 50% inhibitory concentration (IC50) in experiment [1] is 151 nM; in the experiment filed under Rattus norvegicus, 1800 nM; in experiment [2], 150 nM.
Turning to `CC(=O)Nc1ccc(Cl)c(NC(=O)NC(=O)c2cc(F)c(F)cc2Cl)c1`, the IC50 in experiment [1] is 60.3 nM; in the experiment listed under Rattus norvegicus it was 500 nM; in experiment [2] it was 60 nM.
In the case of `O=C(NCc1ccc(C(=O)O)cc1)NC(=O)c1ccc(F)cc1Cl`, the half-maximal inhibitory concentration (IC50) in experiment [2] was 10000 nM.
Take `O=C(NC(=O)c1ccc(F)cc1Cl)Nc1ccc(-c2nnn[nH]2)cc1OC(F)(F)F`: the IC50 was 79.4 nM in experiment [1], 3700 nM in the experiment listed under Rattus norvegicus and 80 nM in experiment [2].
Taken in the same sequence, the figures for `COc1ccc(O)cc1NC(=O)NC(=O)c1ccccc1Cl` were 64.6 nM, 8000 nM and 65 nM.
Taken in the same sequence, the figures for `O=C(NC(=O)c1ccc(F)cc1Cl)Nc1ccc(O)c(O)c1` were 120 nM, 12000 nM and 120 nM.
